Activity calls are given as the source filed them.
What was measured:
RAW264.7 [1] = assay: Anti-inflammatory activity in mouse RAW264.7 cells assessed as reduction in LPS-induced TNFalpha production preincubated for 2 hrs followed by LPS stimulation for 24 hrs by ELISA; assay type: functional, cell-based
Procedure, shortened: (§1)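 RAW 264.7 cells (DMEM, 10% heat-inactivated FBS, 37 °C, 5% CO2) pretreated 2 h with compound at 0.1, 1 or 10 μg/mL, then LPS 1 μg/mL for 24 h. TNF-α and IL-6 in the supernatant measured by sandwich ELISA. Dexamethasone 10 and 20 μM served as reference. Means ± SEM of quintuplicate replicates, one representative experiment.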

[2] = target: Transcription factor Jun (Mus musculus) (UniProt P05627); assay: Inhibition of LPS-induced nuclear translocation of AP-1 c-Jun component in mouse RAW264.7 cells up to 10 ug/ml preincubated for 2 hrs followed by LPS stimulation for 4 hrs by Western blot method; assay type: cell-based
Procedure, shortened: (§2)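 Pretreatment was 2 h (0.1, 1, 10 μg/mL), then LPS 1 μg/mL for 4 h. Cytosolic extracts came from a 1500g, 10 min, 4 °C spin and nuclear fractions from 13000g, 10 min, 4 °C. p65, c-Jun and c-Fos were detected by Western blot (8% SDS-PAGE, PVDF, ECL), with β-actin as reprobe control.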

[3] = target: T1, NF-kappa-B inhibitor alpha (Mus musculus) (UniProt Q9Z1E3); assay: Inhibition of LPS-induced degradation of IkappaB-alpha in mouse RAW264.7 cells at 10 ug/ml preincubated for 2 hrs followed by LPS stimulation up to 45 mins by Western blot method; assay type: cell-based
T1 sequence (whole entry): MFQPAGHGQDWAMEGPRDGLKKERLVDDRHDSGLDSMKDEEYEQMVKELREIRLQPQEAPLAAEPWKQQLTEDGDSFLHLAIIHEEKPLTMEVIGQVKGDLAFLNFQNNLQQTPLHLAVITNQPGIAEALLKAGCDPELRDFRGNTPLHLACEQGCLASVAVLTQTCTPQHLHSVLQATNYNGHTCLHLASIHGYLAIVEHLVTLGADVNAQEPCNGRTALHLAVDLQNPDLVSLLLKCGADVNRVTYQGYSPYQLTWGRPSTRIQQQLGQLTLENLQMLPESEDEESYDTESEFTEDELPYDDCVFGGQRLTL
Procedure, shortened: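 Cells were pretreated 2 h with 10 μg/mL, then given LPS 1 μg/mL for varying times. IκBα was detected in lysates by Western blot with ECL, using β-actin as internal control. Results are representative of three experiments.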

RAW264.7 [4] = assay: Anti-inflammatory activity in mouse RAW264.7 cells assessed as reduction in LPS-induced NO production up to 10 ug/ml preincubated for 2 hrs followed by LPS stimulation for 24 hrs by Griess assay; assay type: functional, cell-based
Procedure, shortened: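 RAW 264.7 cells were pretreated 2 h with 0.1–10 μg/mL, then given LPS 1 μg/mL for 24 h. Supernatant was mixed 1:1 with Griess reagent (sulfanilamide in 5% phosphoric acid plus α-naphthylamide) for 15 min at room temperature, and A550 was read. Nitrite served as the NO index. Dexamethasone 10 and 20 μM was the reference. Quintuplicates, mean ± SEM.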

RAW264.7 [5] = assay: Anti-inflammatory activity in mouse RAW264.7 cells assessed as reduction in LPS-induced IL-6 production preincubated for 2 hrs followed by LPS stimulation for 24 hrs by ELISA; assay type: functional, cell-based; procedure, shortened: as §1
RAW264.7 [6] = assay: Cytotoxicity against mouse RAW264.7 cells assessed as reduction in cell viability up to 100 ug/ml after 24 hrs by MTT assay; assay type: cell-based; settings: raw264.7, 24 h
Procedure, shortened: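 RAW 264.7 cells were seeded at 5 × 10^4 per well and exposed 24 h to 0.1, 1, 10, 50 and 100 μg/mL. MTT was then added in full DMEM for 4 h, formazan was dissolved in DMSO, and OD was read at 550 nm.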

[7] = target: Proto-oncogene c-Fos (Mus musculus) (UniProt P01101); assay: Inhibition of LPS-induced nuclear translocation of AP-1 c-Fos component in mouse RAW264.7 cells up to 10 ug/ml preincubated for 2 hrs followed by LPS stimulation for 4 hrs by Western blot method
[8] = target: Transcription factor Jun (Homo sapiens) (UniProt P05412); assay: Inhibition of AP-1 (unknown origin) activation expressed in LPS-stimulated mouse RAW264.7 cells preincubated for 2 hrs followed by LPS stimulation for 4 hrs by luciferase reporter gene assay; assay type: cell-based
Procedure, shortened: (§3)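 Cells were plated at 5 × 10^5/mL and transiently cotransfected by lipofection with pGL3-NF-κB-Luc or pGL2-AP-1-Luc plus a normalization plasmid. After 24 h they were pretreated 2 h with the compound (0.1, 1, 10 μg/mL for NF-κB), then given LPS 1 μg/mL for 4 h. Cells were washed in cold PBS, and luciferase was read in the lysates.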

[9] = target: Mitogen-activated protein kinase 1 and 3 (ERK2 and ERK1) (Mus musculus) (UniProt P63085+Q63844); assay: Inhibition of LPS-induced ERK1/2 phosphorylation in mouse RAW264.7 cells up to 10 ug/ml preincubated for 2 hrs followed by LPS stimulation for 15 mins by Western blot method; assay type: cell-based
Procedure, shortened: (§4)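 RAW 264.7 cells were preincubated 2 h at 0.1, 1 or 10 μg/mL, then exposed to LPS 1 μg/mL for 15 min. Lysates were resolved on 8% SDS-PAGE, transferred to PVDF and probed for the phosphorylated MAP kinases. Detection was by ECL, with membranes reprobed for β-actin as loading control.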

RAW264.7 [10] = assay: Anti-inflammatory activity in mouse RAW264.7 cells transfected with ATF-3 shRNA assessed as reduction in LPS-induced TNFalpha production at 10 ug/ml preincubated for 2 hrs followed by LPS stimulation for 24 hrs by ELISA; assay type: functional, cell-based
Procedure, shortened: (§5)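 Cells received compound at 10 μg/mL for 2 h, then LPS 1 μg/mL for 24 h. TNF-α and IL-6 in the medium were measured by ELISA and compared with control shRNA cells.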

[11] = target: MAP kinase p38 (Mus musculus) (UniProt P47811+O08911+Q9WUI1+Q9Z1B7); assay: Inhibition of LPS-induced MAPK p38 phosphorylation in mouse RAW264.7 cells up to 10 ug/ml preincubated for 2 hrs followed by LPS stimulation for 15 mins by Western blot method; assay type: cell-based; procedure, shortened: as §4
[12] = target: Transcription factor p65 (Mus musculus) (UniProt Q04207); assay: Inhibition of p65 nuclear translocation in LPS-stimulated mouse RAW264.7 cells preincubated for 2 hrs followed by LPS stimulation for 4 hrs by Western blot method; procedure, shortened: as §2
RAW264.7 [13] = assay: Induction of LPS-induced ATF-3 expression in mouse RAW264.7 cells preincubated for 2 hrs followed by LPS stimulation for 4 hrs by Western blot method; assay type: functional, cell-based
Procedure, shortened: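 Cells were pretreated 2 h (0.1–10 μg/mL), then stimulated with LPS 1 μg/mL for 4 h. ATF-3 was detected by Western blot (8% SDS-PAGE, PVDF, ECL) and quantified by densitometry, normalized to β-actin, in arbitrary units. Blots are representative of three experiments.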

Mus musculus = species: Mus musculus; assay: Inhibition of LPS-induced JNK phosphorylation in mouse RAW264.7 cells up to 10 ug/ml preincubated for 2 hrs followed by LPS stimulation for 15 mins by Western blot method; assay type: cell-based; procedure, shortened: as §4
RAW264.7 [14] = assay: Anti-inflammatory activity in mouse RAW264.7 cells transfected with ATF-3 shRNA assessed as reduction in LPS-induced IL-6 production at 10 ug/ml preincubated for 2 hrs followed by LPS stimulation for 24 hrs by ELISA; assay type: functional, cell-based; procedure, shortened: as §5
Homo sapiens = species: Homo sapiens; assay: Inhibition of NF-kB (unknown origin) activation expressed in LPS-stimulated mouse RAW264.7 cells up to 10 ug/ml preincubated for 2 hrs followed by LPS stimulation for 4 hrs by luciferase reporter gene assay; assay type: cell-based; procedure, shortened: as §3

Chain of Proto-oncogene c-Fos (Mus musculus) (P01101 whole entry, looked up): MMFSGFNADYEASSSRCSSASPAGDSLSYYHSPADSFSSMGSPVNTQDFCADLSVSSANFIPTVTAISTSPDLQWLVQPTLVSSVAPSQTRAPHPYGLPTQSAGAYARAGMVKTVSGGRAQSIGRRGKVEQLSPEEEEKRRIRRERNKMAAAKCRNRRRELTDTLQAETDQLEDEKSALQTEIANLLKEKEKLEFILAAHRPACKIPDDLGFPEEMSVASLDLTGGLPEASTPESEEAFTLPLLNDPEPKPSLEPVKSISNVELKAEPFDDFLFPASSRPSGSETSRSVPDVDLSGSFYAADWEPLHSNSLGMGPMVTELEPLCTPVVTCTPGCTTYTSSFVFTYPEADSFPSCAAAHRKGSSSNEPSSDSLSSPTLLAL
Chain of Transcription factor Jun (Mus musculus) (P05627 whole entry): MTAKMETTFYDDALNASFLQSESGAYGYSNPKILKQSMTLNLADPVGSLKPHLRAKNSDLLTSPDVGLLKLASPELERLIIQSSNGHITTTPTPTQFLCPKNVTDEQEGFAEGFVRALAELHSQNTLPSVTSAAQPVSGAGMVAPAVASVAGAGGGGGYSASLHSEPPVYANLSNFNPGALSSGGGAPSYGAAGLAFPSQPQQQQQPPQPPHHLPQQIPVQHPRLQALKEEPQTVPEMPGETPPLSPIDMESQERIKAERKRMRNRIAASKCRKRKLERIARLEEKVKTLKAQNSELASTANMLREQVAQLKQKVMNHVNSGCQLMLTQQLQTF
Chain of Transcription factor Jun (Homo sapiens) (P05412 whole entry): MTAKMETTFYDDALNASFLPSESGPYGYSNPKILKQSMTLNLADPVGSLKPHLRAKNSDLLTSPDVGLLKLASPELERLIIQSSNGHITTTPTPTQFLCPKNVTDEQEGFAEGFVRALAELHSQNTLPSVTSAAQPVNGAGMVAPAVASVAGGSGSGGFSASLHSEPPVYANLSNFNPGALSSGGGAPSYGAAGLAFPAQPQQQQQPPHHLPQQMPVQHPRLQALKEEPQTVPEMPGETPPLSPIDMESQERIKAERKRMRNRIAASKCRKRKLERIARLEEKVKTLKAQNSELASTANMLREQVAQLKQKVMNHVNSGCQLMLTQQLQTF
Chain of Transcription factor p65 (Mus musculus) (Q04207 whole entry): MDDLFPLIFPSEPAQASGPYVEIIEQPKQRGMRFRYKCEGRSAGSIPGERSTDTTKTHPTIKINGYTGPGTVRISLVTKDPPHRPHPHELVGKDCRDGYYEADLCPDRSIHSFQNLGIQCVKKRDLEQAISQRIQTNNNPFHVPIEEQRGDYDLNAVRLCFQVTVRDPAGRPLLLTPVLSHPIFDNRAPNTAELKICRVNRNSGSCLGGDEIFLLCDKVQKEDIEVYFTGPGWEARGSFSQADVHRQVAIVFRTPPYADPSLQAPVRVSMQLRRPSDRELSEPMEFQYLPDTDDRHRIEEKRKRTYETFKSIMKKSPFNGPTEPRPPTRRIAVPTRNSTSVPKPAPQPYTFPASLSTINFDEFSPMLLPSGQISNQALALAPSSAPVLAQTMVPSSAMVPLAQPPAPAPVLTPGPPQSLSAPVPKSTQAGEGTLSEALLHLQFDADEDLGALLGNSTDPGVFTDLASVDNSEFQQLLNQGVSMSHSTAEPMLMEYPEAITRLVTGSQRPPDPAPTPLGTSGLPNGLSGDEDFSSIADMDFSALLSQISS
Chain of Mitogen-activated protein kinase 1 and 3 (ERK2 and ERK1) (Mus musculus) (P63085 whole entry, looked up): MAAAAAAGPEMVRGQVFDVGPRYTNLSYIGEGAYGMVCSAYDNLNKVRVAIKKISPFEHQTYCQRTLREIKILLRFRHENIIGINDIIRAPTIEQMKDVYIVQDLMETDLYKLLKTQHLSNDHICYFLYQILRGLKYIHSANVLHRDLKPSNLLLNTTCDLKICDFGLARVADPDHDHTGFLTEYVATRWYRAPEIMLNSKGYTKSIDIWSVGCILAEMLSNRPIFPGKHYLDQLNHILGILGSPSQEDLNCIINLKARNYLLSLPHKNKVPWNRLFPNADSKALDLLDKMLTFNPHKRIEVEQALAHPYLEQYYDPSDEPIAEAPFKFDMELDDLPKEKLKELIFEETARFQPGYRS
Chain of Mitogen-activated protein kinase 1 and 3 (ERK2 and ERK1) (Mus musculus) (Q63844 whole entry, looked up): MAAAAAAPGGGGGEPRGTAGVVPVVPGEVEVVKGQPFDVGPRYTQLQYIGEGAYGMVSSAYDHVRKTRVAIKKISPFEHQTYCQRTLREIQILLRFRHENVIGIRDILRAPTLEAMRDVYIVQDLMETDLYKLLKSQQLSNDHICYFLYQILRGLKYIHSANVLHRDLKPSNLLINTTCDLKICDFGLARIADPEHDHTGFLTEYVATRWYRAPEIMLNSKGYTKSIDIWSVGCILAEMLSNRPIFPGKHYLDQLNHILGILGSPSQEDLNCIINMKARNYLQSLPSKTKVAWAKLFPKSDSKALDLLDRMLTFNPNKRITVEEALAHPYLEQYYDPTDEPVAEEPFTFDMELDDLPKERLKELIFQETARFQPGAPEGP

NCCCOc1cccc(C(=O)O)c1N
active: Activity (RAW264.7 [1]) Dose-dependent effect | inhibition [2] | inhibition [3] | Activity (RAW264.7 [5]) Dose-dependent effect | inhibition [7] | inhibition [8] Dose-dependent effect | inhibition [9] | inhibition [12] Dose-dependent effect | Activity (RAW264.7 [13]) | inhibition (Mus musculus) | inhibition (Homo sapiens)
Non-Toxic: Activity (RAW264.7 [6])
inactive: Activity (RAW264.7 [4]) | Activity (RAW264.7 [10]) | inhibition [11] | Activity (RAW264.7 [14])
